Data: ChEMBL document CHEMBL4196080, “Identification of small-molecule inhibitors of USP2a” (Eur J Med Chem, 2018)
Activity calls are given as the source filed them. No cut-off for these calls is given here.

Experiments:
[1] = target: T1, Ubiquitin carboxyl-terminal hydrolase 2 (Homo sapiens, UniProt O75604); assay: (§1) Inhibition of human USP2a (258 to 605 residues) expressed in Escherichia coli BL21(DE3) using Ub-AMC as substrate incubated for 30 mins measured at 30 secs interval by fluorescence assay
T1 sequence (O75604 whole entry): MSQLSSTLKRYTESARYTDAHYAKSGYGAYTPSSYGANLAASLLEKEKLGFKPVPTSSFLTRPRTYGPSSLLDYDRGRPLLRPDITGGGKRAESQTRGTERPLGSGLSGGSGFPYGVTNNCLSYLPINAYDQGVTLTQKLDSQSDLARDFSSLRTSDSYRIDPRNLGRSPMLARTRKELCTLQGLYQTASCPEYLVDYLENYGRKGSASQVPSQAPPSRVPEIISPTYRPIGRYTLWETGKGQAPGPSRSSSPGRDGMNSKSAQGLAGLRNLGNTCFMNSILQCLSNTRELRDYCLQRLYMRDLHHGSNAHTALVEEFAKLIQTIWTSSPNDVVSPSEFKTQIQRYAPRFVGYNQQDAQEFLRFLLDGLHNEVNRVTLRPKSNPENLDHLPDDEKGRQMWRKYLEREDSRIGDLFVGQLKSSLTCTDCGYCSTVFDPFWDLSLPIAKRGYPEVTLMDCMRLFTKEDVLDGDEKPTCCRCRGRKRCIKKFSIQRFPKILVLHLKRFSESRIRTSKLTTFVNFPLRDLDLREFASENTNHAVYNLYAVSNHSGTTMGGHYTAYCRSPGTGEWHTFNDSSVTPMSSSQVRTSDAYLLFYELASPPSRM
In short: (§2)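 USP2a purified by Ni-chelate, Q-Sepharose flow-through and gel filtration in PBS pH 7.4 with 5 mM DTT. Enzyme at 10 nM in 50 mM Tris/HCl pH 7.5, 1 mM EDTA, 1 mM MgCl2, preincubated 30 min with compound. Ub-AMC 500 nM then added. Fluorescence (ex 355/em 460 nm) read every 30 s. Turbidity checked at 600 nm. Excess wild-type ubiquitin served as positive control. Percent inhibition was fitted to dose-response curves.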

[2] = target: T2, Ubiquitin carboxyl-terminal hydrolase 2 (Homo sapiens) (UniProt O75604); assay: (§3) Binding affinity to 15N-Gly/Cys/Ser/Trp-labeled human USP2a expressed in Escherichia coli BL21(DE3) assessed as change in chemical shift by NMR method
T2 sequence (whole entry): T1 sequence (O75604 whole entry)
In short: (§4)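 Selectively 15N-Gly/Cys/Ser/Trp-labeled USP2a from gel filtration in PBS pH 7.4 with 5 mM DTT, with 10% D2O added for lock. Ligand stock was 50 mM in d6-DMSO. Titration run in three steps at protein:compound ratios 1:1, 1:5 and 1:15. Binding followed as cross-peak shifts.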

[3] = target: T2, Ubiquitin carboxyl-terminal hydrolase 2 (Homo sapiens); assay: Inhibition of human USP2a (258 to 605 residues) expressed in Escherichia coli BL21(DE3) at 2000 uM using Ub-AMC as substrate incubated for 30 mins measured at 30 secs interval by fluorescence assay; in short: as §2
[4] = target: Ubiquitin carboxyl-terminal hydrolase 7 (Homo sapiens) (UniProt Q93009); assay: Inhibition of human USP7 (208 to 561 residues) catalytic domain expressed in Escherichia coli BL21(DE3) at 10 to 2000 uM using Ub-AMC as substrate incubated for 30 mins measured at 30 secs interval by fluorescence assay
In short: (§5)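 GST-tagged USP7 catalytic domain (208-561) was expressed at 16 °C overnight. Tag removed with PreScission protease, then purified by Q-Sepharose, Mono Q and gel filtration in 50 mM Tris/HCl, 150 mM NaCl, 2 mM DTT. Activity measured by Ub-AMC hydrolysis (500 nM substrate, ex 355/em 460 nm, 30 s reads) after 30 min preincubation with compound. Values are mean ± SD.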

[5] = target: T2, Ubiquitin carboxyl-terminal hydrolase 2 (Homo sapiens); assay: Inhibition of USP2a in human HCT116 cells assessed as downregulation of cycline D1 expression at 20 uM after 48 hrs by Western blot analysis; type: cell-based
In short: (§6)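 HCT 116 and MCF-7 cells were exposed to 20 μM compound or an equivalent DMSO portion and cultured for 48 h. Cyclin D1 levels were then assessed by western blot.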

[6] = target: T2, Ubiquitin carboxyl-terminal hydrolase 2 (Homo sapiens); assay: Inhibition of USP2a in human MCF7 cells assessed as downregulation of cycline D1 expression at 20 uM after 48 hrs by Western blot analysis; type: cell-based; in short: as §6
[7] = target: T1, Ubiquitin carboxyl-terminal hydrolase 2; assay: as §3; in short: as §4
[8] = target: T2, Ubiquitin carboxyl-terminal hydrolase 2 (Homo sapiens); assay: as §1; in short: as §2
[9] = target: Ubiquitin carboxyl-terminal hydrolase 7 (Homo sapiens) (UniProt Q93009); assay: Inhibition of human USP7 (208 to 561 residues) catalytic domain expressed in Escherichia coli BL21(DE3) at 10 uM using Ub-AMC as substrate incubated for 30 mins measured at 30 secs interval by fluorescence assay; in short: as §5

Ubiquitin carboxyl-terminal hydrolase 7 (Homo sapiens), sequence (Q93009 whole entry, looked up, the tested form may be a part): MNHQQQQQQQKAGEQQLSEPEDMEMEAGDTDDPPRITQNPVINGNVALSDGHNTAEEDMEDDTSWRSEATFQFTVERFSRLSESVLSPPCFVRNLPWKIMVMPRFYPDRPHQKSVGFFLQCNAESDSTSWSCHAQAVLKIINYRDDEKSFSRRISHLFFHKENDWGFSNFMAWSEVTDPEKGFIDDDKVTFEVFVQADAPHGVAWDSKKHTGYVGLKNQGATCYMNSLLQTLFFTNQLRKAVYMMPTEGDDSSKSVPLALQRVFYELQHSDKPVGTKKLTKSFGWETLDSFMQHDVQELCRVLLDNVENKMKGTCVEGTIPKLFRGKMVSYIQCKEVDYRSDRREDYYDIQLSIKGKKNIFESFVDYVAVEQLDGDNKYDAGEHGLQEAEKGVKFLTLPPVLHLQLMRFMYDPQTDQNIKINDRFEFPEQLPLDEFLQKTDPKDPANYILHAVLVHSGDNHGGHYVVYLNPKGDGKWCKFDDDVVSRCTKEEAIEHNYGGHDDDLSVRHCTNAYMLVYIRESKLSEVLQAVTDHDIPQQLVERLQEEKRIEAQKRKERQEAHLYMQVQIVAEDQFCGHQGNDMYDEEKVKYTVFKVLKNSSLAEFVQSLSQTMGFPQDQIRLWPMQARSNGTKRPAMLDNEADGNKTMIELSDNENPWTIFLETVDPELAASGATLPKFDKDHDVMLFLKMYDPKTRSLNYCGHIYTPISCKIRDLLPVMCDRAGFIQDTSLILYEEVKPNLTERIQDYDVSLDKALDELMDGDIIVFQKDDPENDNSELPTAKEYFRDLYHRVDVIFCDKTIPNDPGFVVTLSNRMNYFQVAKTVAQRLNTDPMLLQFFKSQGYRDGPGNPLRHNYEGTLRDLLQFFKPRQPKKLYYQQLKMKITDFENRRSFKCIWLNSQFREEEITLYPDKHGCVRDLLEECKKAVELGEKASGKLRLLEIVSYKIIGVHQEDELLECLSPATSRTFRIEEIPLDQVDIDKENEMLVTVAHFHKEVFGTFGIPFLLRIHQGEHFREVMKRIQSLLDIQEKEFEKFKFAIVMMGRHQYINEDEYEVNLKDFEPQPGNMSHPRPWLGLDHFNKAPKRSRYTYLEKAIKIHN

Work on `Cc1cc(C#N)cc(C)c1O` yielded an IC50 ([1]; read-out: IC50) greater than 5000 µM.
In the case of `Nc1cc(-c2ccccc2)n[nH]1`, the IC50 ([1]; read-out: IC50) is reported as greater than 5000 µM and the Activity [2] is reported as “inactive”.
For `Cl.NCc1ccc(Cc2cccs2)cc1`, the IC50 [1] was “Not Active”.
For `OCc1cc(-c2cccs2)on1`, the IC50 ([1]; read-out: IC50) was 1300 µM, the inhibition [3] was “Active” and the inhibition [4] was “inactive”. For the same compound, the inhibition [5] was “inactive”, the inhibition [6] was “inactive” and the Kd [7] was 900 µM.
With `CN1CCOc2cc(C#N)ccc21` the IC50 [1] was “Not Active”.
Work on `CCCn1nc(C(=O)OCc2cc(-c3cccs3)on2)c2ccccc2c1=O` yielded an IC50 ([1]; read-out: IC50) greater than 100 µM.
In the case of `CC(C)(C)OC(=O)CNC(=O)c1cc(-c2cccs2)on1`, the IC50 [1] is reported as “Not Active”.
In the case of `NC(=O)c1c(N)sc2c1CCCC2`, the IC50 ([1]; read-out: IC50) is reported as 8.7 µM.
For `Nc1ccc(-c2cnco2)cc1`, the Activity [2] was “inactive”.
In the case of `O=C(OCc1cc(-c2cccs2)on1)c1ccc(S(=O)(=O)N2CCOCC2)cc1`, the IC50 [1] is reported as “Not Active”.
`O=C(O)CNC(=O)c1cc(-c2cccs2)on1` was tested, and the IC50 [1] was “Not Active”.
With `COc1ccc(N2CC(C(=O)OCc3cc(-c4cccs4)on3)CC2=O)cc1` (stereo unspecified) the IC50 [1] was “Not Active”.
`O=C(O)COCc1cc(-c2cccs2)on1` was tested, and the IC50 [1] was “Not Active”.
With `NC(=O)c1c(NC(=O)COCc2cc(-c3cccs3)on2)sc2c1CCCC2` the inhibition [8] was “Dose-dependent effect”, the IC50 ([1]; read-out: IC50) was 3.3 µM and the inhibition [5] was “Active”. For the same compound, the inhibition [6] was “Active” and the inhibition [9] was “inactive”.
For `COC(=O)c1ccc2cc[nH]c2c1`, the Activity [2] was “inactive”.
In the case of `CC(Oc1ccc(C#N)cc1)C(=O)OCc1cc(-c2cccs2)on1` (stereo unspecified), the IC50 ([1]; read-out: IC50) is reported as greater than 50 µM.
For `Cc1c(CO)cnn1-c1ccccc1`, the IC50 [1] was “Not Active”.
`NCc1ccc(-c2csnn2)cc1` was tested, and the IC50 ([1]; read-out: IC50) was greater than 5000 µM.
`O=C(O)c1cc(-c2cccs2)on1` was tested, and the IC50 [1] was “Not Active”.
With `COc1ccc2c(c1)CCCC2=O` the Activity [2] was “inactive”.
For `CSc1nnc(-n2cccc2)s1`, the Activity [2] was “inactive”.
